Publication PMC8273112 (ACS Infectious Diseases, 2021)
Structures can show the parent of a compound that is named as a salt. Where two headings read alike, the source gives them in different places.

Experiments:
[1] = system: Plasmodium falciparum strain Dd2; experiment: SYBR Green growth inhibition assay, P. falciparum Dd2; type: cell-based
[2] = system: Plasmodium falciparum strain D6; experiment: SYBR Green growth inhibition assay, P. falciparum D6; type: cell-based; details: read-out: IC50 D6
[3] = system: P. falciparum A6 (SB1-A6); experiment: SYBR Green growth inhibition assay, P. falciparum A6; type: cell-based, Plasmodium falciparum; details: 72 h, read-out: IC50 A6
Summary of the method: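 Asynchronous parasites grown in human erythrocytes in RPMI-1640 with HEPES, hypoxanthine and Albumax II under 5% O2/5% CO2/90% N2 at 37 °C. Test compound in 2-fold serial dilution from 20 μM, run in quadruplicate, at 2% hematocrit and 0.2% starting parasitemia for 72 h. SYBR Green I lysis dye added for ≥1 h in the dark. Fluorescence read at 497/520 nm, normalized to untreated wells and plotted against log concentration.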

Plasmodium yoelii [4] = experiment: Modified 4-day Peters test, murine malaria; type: in vivo, Plasmodium yoelii in mice; details: for P. yoelii ED50 / P. yoelii ED90: oral gavage days 1–4, parasitemia day 5, mice; for P. yoelii NRD (nonrecrudescence dose, cure dose): oral gavage up to 25 mg/kg/day, no parasites at day 30
HepG2 cytotoxicity assay = type: cell-based, human; details: human, HepG2 cells
[5] = system: P. falciparum strain Tm90–C2B; experiment: SYBR Green growth inhibition assay, P. falciparum Tm90-C2B; type: cell-based, Plasmodium falciparum; details: read-out: IC50 Tm90–C2B
Summary of the method: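 Human erythrocytes (≤28 days old), 2% hematocrit, asynchronous culture at 0.2% initial parasitemia, in RPMI-1640 with HEPES, hypoxanthine, glucose, glutamine and Albumax II. 2-fold serial dilution starting at 20 μM, quadruplicate. Incubated 72 h at 37 °C under 5% O2/5% CO2/90% N2. SYBR Green I dye-detergent added for at least 1 h in the dark; fluorescence read at 497/520 nm, normalized to untreated wells, plotted against log concentration.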

HepG2 cells = experiment: HepG2 cytotoxicity assay; type: cell-based, human; details: read-out: IC50 cytotoxicity, 24 h drug, 24 h recovery
Leishmania donovani = details: read-out: in vitro IC50 Leishmania donovani; cited from earlier work
P. falciparum = details: cited from earlier work
[6] = cited from earlier work
[7] = Murine microsomal stability; type: in vitro ADME; details: for CLint scaled at 1 μM / half-life at 1 μM: mouse, pooled murine liver microsomes; for CLint scaled at 1 μM: pH 7.4; for half-life at 1 μM: pH 7.4, murine microsomal stability, t1/2, 1 μM
Toxoplasma gondii = details: cited from earlier work
P. berghei = details: cited from earlier work
Babesia microti = details: oral; cited from earlier work
Plasmodium yoelii [8] = details: at any dose level; no reference given; cited from earlier work
[9] = Plasmodium falciparum, DD2, 72 h, read-out: IC50 Dd2
[10] = Plasmodium falciparum, D6, 72 h
[11] = Plasmodium falciparum, TM90, 72 h
[12] = read-out: IC50 Dd2, multidrug-resistant P. falciparum strain Dd2, 72 h
[13] = P. falciparum pan-sensitive strain D6, 72 h, average of two to four determinations
[14] = in-house derived mutant line resistant to respiratory antagonists
[15] = multidrug-resistant clinical isolate also resistant to atovaquone, 72 h
[16] = 0.5 mg/mL protein, 37 °C, 1 h, NADPH

Molecule	IC50 [1, 9] [nM]	IC50 [2, 10] [nM]	IC50 ([3]; Plasmodium falciparum) [nM]	IC50 at 24 h (HepG2 cytotoxicity assay) [nM]	IC50 [5, 11] [nM]	IC50 [1, 12] [nM]	IC50 [2, 13] [nM]	IC50 [3, 14] [nM]	IC50 (HepG2 cells) [nM]	IC50 [5, 15] [nM]	other results
Cl.N#Cc1ccc(C=NNC(=N)NN=Cc2ccc(C#N)cc2)cc1 [Compound 22, 2,2′-Bis[(4-cyanophenyl)methylene]carbonimidic Dihydrazide Hydrochloride]	166	58	76	> 200000	312						P. yoelii ED50 (Plasmodium yoelii [4]): 2.7 mg/kg/day; P. yoelii ED90 (Plasmodium yoelii [4]): 7.7 mg/kg/day; P. yoelii NRD (nonrecrudescence dose, cure dose) (Plasmodium yoelii [4]): >25 mg/kg/day
N=C(NN=Cc1cccc(-n2cnnn2)c1)NN=Cc1cccc(-n2cnnn2)c1 [Compound 34, 2,2′-Bis[(3-tetrazole-1-phenyl)methylene]carbonimidic Dihydrazide Hydrochloride]						> 5000	1640	4790	107000	> 5000	
2,2′-Bis[(4-carbonamidophenyl)methylene]carbonimidic Dihydrazide Hydrochloride [Compound 30]						405	527	516	42000	727	
N=C(NN=Cc1ccc(O)cc1)NN=Cc1ccc(O)cc1 [Compound 25, 2,2′-Bis[(4-phenol)methylene]carbonimidic Dihydrazide Hydrochloride]						240	143	278	39000	286	
N=C(NN=Cc1ccc(-n2cnnn2)cc1)NN=Cc1ccc(-n2cnnn2)cc1 [Compound 35, 2,2′-Bis[(4-tetrazole-1-phenyl)methylene]carbonimidic Dihydrazide Hydrochloride]						> 5000	838	> 5000	> 200000	> 5000	
N=C(NN=Cc1ccc(C(=O)O)cc1)NN=Cc1ccc(C(=O)O)cc1 [Compound 29, 2,2′-Bis[(phenyl-4-carbonate)methylene]carbonimidic Dihydrazide Hydrochloride]						> 5000	> 5000	> 5000	> 200000	> 5000	
O=C1C(O)=C([C@H]2CC[C@H](c3ccc(Cl)cc3)CC2)C(=O)c2ccccc21 [atovaquone, reference compound]	< 1	< 1	> 5000	72000	> 5000						
N=C(NN=Cc1ccc2c(c1)OC(F)(F)O2)NN=Cc1ccc2c(c1)OC(F)(F)O2 [Compound 36, 2,2′-Bis{[4-(2,2-difluoro-2,3-dioxazolo)]phenyl}methylene]carbonimidic Dihydrazide Hydrochloride]						800	250	235	> 200000	905	
Cl.Cl.Cl.N=C(N)c1cccc(/C=N/N=C(\N)N/N=C/c2cccc(C(=N)N)c2)c1 [CGP 40215A]											IC50 (Leishmania donovani): 18000 nM; IC50 value against P. falciparum in vitro (P. falciparum): low micromolar
N=C(NN=Cc1ccc([N+](=O)[O-])cc1)NN=Cc1ccc([N+](=O)[O-])cc1 [Compound 27, 2,2′-Bis[(4-nitrophenyl)methylene]carbonimidic Dihydrazide Hydrochloride]	198	96	85	> 200000	247						
N=C(NN=Cc1ccc(-c2ccccc2)cc1)NN=Cc1ccc(-c2ccccc2)cc1 [Compound 26, 2,2′-Bis[(4-diphenyl)methylene]carbonimidic Dihydrazide Hydrochloride]						87	15	33	> 200000	71	
Cl.N=C(NN=Cc1ccc(Cl)cc1)NN=Cc1ccc(Cl)cc1 [robenidine, 1,3-Bis(p-chlorobenzylideneamino)guanidine hydrochloride, reference compound]	814	324	410	30000	1320						absorption [6]: poorly absorbed; murine microsomal stability, t1/2 ([7]; 1 μM, 0.5 mg/mL protein, 37 °C, 1 h, NADPH): 2.6442 h; CLint scaled at 1 μM [7]: 34.4 mL/min/kg; half-life at 1 μM [7, 16]: > 2.5 h; in vitro IC50 Toxoplasma gondii (Toxoplasma gondii): 0.03 µg/mL; P. yoelii ED50 (Plasmodium yoelii [4]): 1.6 mg/kg/day; P. yoelii ED90 (Plasmodium yoelii [4]): 4.9 mg/kg/day; P. yoelii NRD (nonrecrudescence dose, cure dose) (Plasmodium yoelii [4]): >25 mg/kg/day; activity in vivo against P. berghei (P. berghei): moderate activity; murine in vivo nonrecrudescence dose Babesia microti (Babesia microti): 100 mg/kg/day
CCN(CC)CCCC(C)Nc1ccnc2cc(Cl)ccc12 (centres unmarked) [chloroquine, reference compound]	70		16	181000	297						cure in P. yoelii model (Plasmodium yoelii [8]): not curative
N=C(NN=Cc1ccc(S(N)(=O)=O)cc1)NN=Cc1ccc(S(N)(=O)=O)cc1 [Compound 31, 2,2′-Bis[(4-sulphonamidophenyl)methylene]carbonimidic Dihydrazide Hydrochloride]						> 5000	> 5000	> 5000	> 200000	> 5000	
Cl.N#Cc1cccc(/C=N/NC(=N)N/N=C/c2cccc(C#N)c2)c1 [Compound 21, 2,2′-Bis[(3-cyanophenyl)methylene]carbonimidic Dihydrazide Hydrochloride]	20	7	24		31						IC50 ([1]; Plasmodium falciparum, DD2, 48 h, read-out: IC50 Dd2, 48 h): 31 nM; IC50 ([1]; Plasmodium falciparum, DD2, 72 h, read-out: IC50 Dd2, 72 h): 21 nM; IC50 ([1]; Plasmodium falciparum, DD2, 96 h, read-out: IC50 Dd2, 96 h): 22 nM; CLint scaled at 1 μM [7]: 93.8 mL/min/kg; half-life at 1 μM [7, 16]: 0.97 h; P. yoelii ED50 (Plasmodium yoelii [4]): 7.1 mg/kg/day; P. yoelii ED90 (Plasmodium yoelii [4]): 9.4 mg/kg/day; P. yoelii NRD (nonrecrudescence dose, cure dose) (Plasmodium yoelii [4]): >25 mg/kg/day
